From ChEMBL document CHEMBL2046427, “Nonhematotoxic naphthalene diimide modified by polyamine: synthesis and biological evaluation” (J Med Chem, 2012)
Calls of active or inactive are those of the source. The calls are words filed in the database; no cut-off is given here.

Experiments:
[1] = system: HepG2; experiment: Cytotoxicity against human HepG2 cells after 48 hrs by MTT assay; format: functional, cell-based; conditions: HepG2, 48 h
Outline: (§1)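 MTT conversion assay at 37 °C, 5% CO₂. […] Inhibition relative to untreated cells as 100%; IC50 by linear regression, mean of three independent experiments.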

[2] = system: MDA-MB-231; experiment: Cytotoxicity against human MDA-MB-231 cells after 48 hrs by MTT assay; format: functional, cell-based; conditions: MDA-MB-231, 48 h; outline: as §1
[3] = system: HCT-116; experiment: Cytotoxicity against human HCT116 cells after 48 hrs by MTT assay; format: functional, cell-based; conditions: HCT-116, 48 h; outline: as §1
[4] = system: K562; experiment: Cytotoxicity against human K562 cells after 48 hrs by MTT assay; format: functional, cell-based; conditions: K562, 48 h; outline: as §1
[5] = system: HepG2; experiment: Cytotoxicity against human HepG2 cells assessed as cell nuclear shrinkage after 48 hrs by Hoechst 33342-based fluorescence-based high-content screening assay; format: functional
Outline: (§2)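 HepG2 seeded 5 × 10³/well; after 12 h treated at 1, 5, 10, 15 and 30 μM for 48 h. Multiparameter cytotoxicity kit staining imaged by high-content screening: Hoechst 33342 for nuclear morphology, permeability dye (green nuclei) for membrane integrity, mitochondrial potential dye, and a weak-base dye for lysosomal mass/pH.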

[6] = system: HepG2; experiment: Cytotoxicity against human HepG2 cells assessed as mitochondrial permeability augmentation after 48 hrs by fluorescence-based high-content screening assay; format: functional, cell-based; outline: as §2
[7] = system: HepG2; experiment: Cytotoxicity against human HepG2 cells assessed as decrease in mitochondrial membrane potential after 48 hrs by fluorescence-based high-content screening assay; format: functional, cell-based; outline: as §2
[8] = system: HepG2; experiment: Cytotoxicity against human HepG2 cells assessed as acruement in lysosomal mass/pH after 48 hrs by fluorescence-based high-content screening assay; format: functional, cell-based; outline: as §2
[9] = system: H22; experiment: Antitumor activity against mouse H22 cells xenografted in Kunming mouse assessed as tumor growth inhibition at 5 mg/kg, iv administered on day 8 post-tumor injection for 7 days measured on day 16 relative to vehicle treated control; format: functional; conditions: read-out: GI
Outline: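 Male Kunming mice, 5 weeks, 18−22 g, injected sc with 2 × 10⁶ H22 cells. From day 8, randomized groups got caudal vein injection (0.2 or 5 mg/kg, or physiologic saline) for 7 consecutive days. On day 16 tumours excised and weighed; inhibitory rate (%) = [(A − B)/A] × 100 using mean tumour weights of control (A) and treated (B). Tumours formalin-fixed, H&E-stained.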

[10] = system: H22; experiment: Antitumor activity against mouse H22 cells xenografted in Kunming mouse assessed as decrease in cell survival at 5 mg/kg, iv administered on day 8 post-tumor injection for 7 days measured on day 16 relative to vehicle treated control; format: functional, organism-based; set-up: dose 5 mg/kg
[11] = system: H22; experiment: Antitumor activity against mouse H22 cells xenografted in Kunming mouse assessed as median survival time at 5 […], iv administered 24 hrs post-tumor injection for 7 days (reference value: 12.7 +/- 2.5 days); format: functional
Outline: (§3)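 Kunming mice bearing H22 cells; iv (caudal vein) dosing or physiologic saline control started 24 h after inoculation and given for 7 consecutive days. Median survival time recorded per group; activity judged as increase in lifespan versus saline control.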

[12] = system: H22; experiment: Antitumor activity against mouse H22 cells xenografted in Kunming mouse assessed as median survival time at 5 […], iv administered 24 hrs post-tumor injection for 7 days relative to vehicle treated control; format: functional; outline: as §3
[13] = system: H22; experiment: Antimetastatic activity against mouse H22 cells xenografted in Kunming mouse assessed as decrease in lung metastases nodus number at 5 mg/kg, iv administered on day 11 post-tumor injection for 7 days measured on day 18 by hematoxylin and eosin staining relative to vehicle treated control; format: functional, organism-based; set-up: dose 5 mg/kg
[14] = system: H22; experiment: Antimetastatic activity against mouse H22 cells xenografted in Kunming mouse assessed as decrease in lung metastasis focuses number at 5 mg/kg, iv administered on day 11 post-tumor injection for 7 days measured on day 18 by hematoxylin and eosin staining relative to vehicle treated control; format: functional, organism-based; set-up: dose 5 mg/kg
[15] = system: H22; experiment: Antimetastatic activity against mouse H22 cells xenografted in Kunming mouse assessed as tumor weight at 5 mg/kg, iv administered on day 11 post-tumor injection for 7 days measured on day 18 (reference value: 0.34 +/- 0.15 g); format: functional
[16] = system: Mus musculus; experiment: Toxicity in mouse H22 cells bearing Kunming mouse assessed as weight loss at 5 mg/kg, iv administered for 7 days measured on day 8 relative to vehicle treated control; format: organism-based; set-up: dose 5 mg/kg, route intravenous; conditions: in vivo, 168 h
Outline: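 Body weight monitored in tumour-bearing mice during 7 consecutive days of iv dosing (10 per group), as a sign of dose-limiting toxicity versus saline-treated controls; mice killed on day 8.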

[17] = system: Mus musculus; experiment: Toxicity in mouse H22 cells bearing Kunming mouse assessed as decrease in platelet number at 5 mg/kg, iv administered for 7 days measured on day 8 relative to vehicle treated control; format: organism-based; set-up: dose 5 mg/kg, route intravenous; conditions: in vivo, 168 h
Outline: (§4)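 Tumour-bearing mice (10 per group) dosed iv for 7 consecutive days; killed on day 8. Blood and bone marrow collected; platelet, RBC, WBC and bone marrow cell counts determined with a Coulter counter. Mean SD versus saline control; Student's t test or ANOVA with q test.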

[18] = system: Mus musculus; experiment: Toxicity in mouse H22 cells bearing Kunming mouse assessed as decrease in red blood cells number at 5 mg/kg, iv administered for 7 days measured on day 8 relative to vehicle treated control; format: organism-based; set-up: dose 5 mg/kg, route intravenous; conditions: in vivo, 168 h; outline: as §4
[19] = system: Mus musculus; experiment: Toxicity in mouse H22 cells bearing Kunming mouse assessed as decrease in white blood cells number at 5 mg/kg, iv administered for 7 days measured on day 8 relative to vehicle treated control; format: organism-based; set-up: dose 5 mg/kg, route intravenous; conditions: in vivo, 168 h; outline: as §4
[20] = system: Mus musculus; experiment: Hematotoxicity in mouse H22 cells bearing Kunming mouse assessed as decrease in bone marrow cell numbers at 5 mg/kg, iv administered for 7 days measured on day 8 relative to vehicle treated control; format: organism-based; set-up: dose 5 mg/kg, route intravenous; conditions: in vivo, 168 h; outline: as §4
[21] = system: Mus musculus; experiment: Toxicity in mouse H22 cells bearing Kunming mouse assessed as change in spleen index number at 5 mg/kg, iv administered for 7 days measured on day 8 relative to vehicle treated control; format: organism-based; set-up: dose 5 mg/kg, route intravenous; conditions: in vivo, 168 h
Outline: (§5)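 Tumour-bearing mice (10 per group) dosed iv for 7 consecutive days, killed on day 8; spleen and thymus removed and weighed. Organ index (%) = (organ weight/body weight) × 100, compared with saline-treated controls.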

[22] = system: Mus musculus; experiment: Toxicity in mouse H22 cells bearing Kunming mouse assessed as change in thymus index number at 5 mg/kg, iv administered for 7 days measured on day 8 relative to vehicle treated control; format: organism-based; set-up: dose 5 mg/kg, route intravenous; conditions: in vivo, 168 h; outline: as §5
[23] = system: Mus musculus; experiment: Toxicity in mouse H22 cells bearing Kunming mouse assessed pathological changes in spleen at 5 mg/kg, iv administered for 7 days measured on day 8 by hematoxylin and eosin staining relative to vehicle treated control; format: organism-based; set-up: dose 5 mg/kg, route intravenous; conditions: in vivo, 168 h
Outline: (§6)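 Tumour-bearing mice dosed iv for 7 consecutive days, killed on day 8; heart, liver, kidney, brain, lung and spleen removed, fixed in 10% formaldehyde 24 h, paraffin-embedded, sectioned and H&E stained for histopathological change versus saline controls.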

[24] = system: Mus musculus; experiment: Toxicity in mouse H22 cells bearing Kunming mouse assessed pathological changes in heart at 5 mg/kg, iv administered for 7 days measured on day 8 by hematoxylin and eosin staining relative to vehicle treated control; format: organism-based; set-up: dose 5 mg/kg, route intravenous; conditions: in vivo, 168 h; outline: as §6
[25] = system: Mus musculus; experiment: Toxicity in mouse H22 cells bearing Kunming mouse assessed pathological changes in liver at 5 mg/kg, iv administered for 7 days measured on day 8 by hematoxylin and eosin staining relative to vehicle treated control; format: organism-based; set-up: dose 5 mg/kg, route intravenous; conditions: in vivo, 168 h; outline: as §6
[26] = system: Mus musculus; experiment: Toxicity in mouse H22 cells bearing Kunming mouse assessed pathological changes in lung at 5 mg/kg, iv administered for 7 days measured on day 8 by hematoxylin and eosin staining relative to vehicle treated control; format: organism-based; set-up: dose 5 mg/kg, route intravenous; conditions: in vivo, 168 h; outline: as §6
[27] = system: Mus musculus; experiment: Toxicity in mouse H22 cells bearing Kunming mouse assessed pathological changes in kidney at 5 mg/kg, iv administered for 7 days measured on day 8 by hematoxylin and eosin staining relative to vehicle treated control; format: organism-based; set-up: dose 5 mg/kg, route intravenous; conditions: in vivo, 168 h; outline: as §6
[28] = system: Mus musculus; experiment: Toxicity in mouse H22 cells bearing Kunming mouse assessed pathological changes in brain at 5 mg/kg, iv administered for 7 days measured on day 8 by hematoxylin and eosin staining relative to vehicle treated control; format: organism-based; set-up: dose 5 mg/kg, route intravenous; conditions: in vivo, 168 h; outline: as §6
[29] = system: HepG2; experiment: Cytotoxicity against human HepG2 cells assessed as cell nuclear shrinkage at 1 to 30 uM after 48 hrs by Hoechst 33342-based fluorescence-based high-content screening assay; format: functional; outline: as §2
[30] = system: HepG2; experiment: Cytotoxicity against human HepG2 cells assessed as mitochondrial permeability augmentation at 1 to 30 uM after 48 hrs by fluorescence-based high-content screening assay; format: functional, cell-based; outline: as §2
[31] = system: HepG2; experiment: Cytotoxicity against human HepG2 cells assessed as decrease in mitochondrial membrane potential at 1 to 30 uM after 48 hrs by fluorescence-based high-content screening assay; format: functional, cell-based; outline: as §2
[32] = system: HepG2; experiment: Cytotoxicity against human HepG2 cells assessed as acruement in lysosomal mass/pH at 1 to 30 uM after 48 hrs by fluorescence-based high-content screening assay; format: functional, cell-based; outline: as §2

NCCCNCCCNCCCN1C(=O)c2ccc(-c3ccc4c(c3)C(=O)N(CCCNCCCNCCCN)C4=O)cc2C1=O
IC50 [1]: > 50 µM
IC50 [2]: > 50 µM
IC50 [3]: > 50 µM

NCCCNCCCNCCCN1C(=O)c2cccc3c(-c4ccccc4)ccc(c23)C1=O
IC50 [1]: 15.6 µM
IC50 [2]: 14.6 µM
IC50 [4]: 14.4 µM

CN(C)CCN1C(=O)c2cccc3cc(N)cc(c23)C1=O [AMONAFIDE]
IC50 [1]: 36 µM
IC50 [2]: 42 µM
IC50 [4]: 31.7 µM
IC50 [3]: 32 µM
Activity [5]: Dose-dependent effect
Activity [6]: Dose-dependent effect
Activity [7]: Dose-dependent effect
Activity [8]: Dose-dependent effect
inhibition in vivo at 5 mg/kg [9]: 44.7%
Activity [10]: Active
MST [11]: 18.9 days
Ratio [12]: 1.5
Activity [13]: Active
Activity [14]: Active
Activity [15]: 0.29 g
Activity [16]: Toxic
Activity [17]: Toxic
Activity [18]: Toxic
Activity [19]: Toxic
Activity [20]: Toxic
Activity [21]: Toxic
Activity [22]: Toxic
Activity [23]: Non-toxic
Activity [24]: Non-toxic
Activity [25]: Non-toxic
Activity [26]: Non-toxic
Activity [27]: Non-toxic
Activity [28]: Non-toxic

NCCCNCCCN1C(=O)c2ccc3c4c(ccc(c24)C1=O)C(=O)N(CCCNCCCN)C3=O
IC50 [1]: 2.83 µM
IC50 [2]: 2.95 µM
IC50 [4]: 1.01 µM
IC50 [3]: 5.02 µM

NCCCCNCCCCNCCCCN1C(=O)c2ccc(-c3ccc4c(c3)C(=O)N(CCCCNCCCCNCCCCN)C4=O)cc2C1=O
IC50 [1]: > 50 µM
IC50 [2]: > 50 µM
IC50 [3]: > 50 µM
Activity [29]: inactive
Activity [30]: inactive
Activity [31]: inactive
Activity [32]: inactive

NCCCNCCCCNCCCN1C(=O)c2cccc3c(-c4ccccc4)ccc(c23)C1=O
IC50 [1]: 15.8 µM
IC50 [2]: 14.5 µM
IC50 [4]: 14.2 µM

NCCCNCCCNCCCN1C(=O)c2ccc3c4c(ccc(c24)C1=O)C(=O)N(CCCNCCCNCCCN)C3=O
IC50 [1]: 48.5 µM
IC50 [2]: 18 µM
IC50 [4]: 21.2 µM
